Assay results as given in PMC10810238 (Arabian journal of chemistry, 2023).
“And” between values parts separate entries of the source, which are not always exact repeats. Equal entries are not always repeated. Where two headings read alike, the source gives them in different places.

Legend:
[1] = test system: P. falciparum NF 54 strain; conditions: ref Miglianico et al., 2023; cited from earlier work
[2] = test system: P. falciparum NF54 strain; experiment: In vitro antiplasmodial screening, 3H-hypoxanthine incorporation assay; format: cell-based, Plasmodium falciparum; conditions: for Selectivity Index: L6 IC50 / Pf IC50
Outline: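 P. falciparum NF54 erythrocytic stages were grown in human A+ red cells (2.5% haematocrit, 0.3% parasitaemia) in hypoxanthine-free RPMI 1640 with HEPES, NaHCO₃, neomycin and Albumax. Test compound was stocked in DMSO at 10 mg/ml and diluted in medium to […]. Plates ran 48 h at 37 °C under 4% CO₂/3% O₂/93% N₂, then 0.5 µCi ³H-hypoxanthine was added for 24 h. Cells were harvested for scintillation counting. IC50 came from sigmoidal curves by linear regression, with chloroquine as standard.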

[3] = In vitro cytotoxicity with L-6 cells; format: cell-based; conditions: rat, L-6 cells (rat skeletal myoblasts)
[4] = test system: Plasmodium berghei NK 65 strain; experiment: Peter's four-day suppressive test; format: in vivo, Plasmodium berghei in Swiss albino mice; conditions: for % Parasitemia: mean ± SEM
[5] = test system: Plasmodium berghei NK 65 strain; experiment: Mean Survival Time; format: in vivo, Plasmodium berghei in Swiss albino mice
Outline: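 Peters' 4-day suppressive design: male and female Swiss albino mice (14–31 g) were inoculated with P. berghei NK 65 and randomised into five groups. Test compound in vehicle (100, 200 or 400 mg/kg) was given orally once daily on days 0–4, first dose 2 h after inoculation. Chloroquine at 100 mg/kg was the positive control and vehicle alone the negative control. Mortality was recorded for 30 days from inoculation.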

In vivo acute toxicity = experiment: In vivo acute toxicity; parameters: species or system Swiss albino mice
Outline: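 Male and female Swiss albino mice, 6–8 weeks old, were dosed per OECD guidance. Each group got one oral dose of test compound (100, 200, 400, 2000 or 5000 mg/kg) in 10% DMSO/10% Tween 80/80% water; a vehicle group served as control. Intoxication signs and mortality were watched for the first 30 min, then over 14 d. Mice were weighed on the first and final day (final day 14 d for the three lower doses, 7 d for the two higher). LD50 was the geometric mean of the least lethal dose and the highest non-lethal dose (Lorke). Kidney and liver were examined by histology, with paired t-test statistics.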

[6] = Plasmodium falciparum, NF54, read-out: Antiplasmodial (Pf) IC50, NF54 strain, erythrocytic stages
[7] = 100 mg/kg oral daily Days 0-4, Day 4 blood
[8] = read-out: Antiplasmodial (Pf) IC50, NF54 strain, erythrocytic stages
[9] = 100 mg/kg oral daily Days 0-4, monitored 30 days, (+) = animals survived

Compound: CCc1nc(N)nc(N)c1-c1ccc(Cl)cc1 [Pyrimethamine]
- IC50 [1]: 17 nM

Compound: N=C(NO)c1ccc(C(=O)NO)cc1 [Compound 1c, N-Hydroxy-4-(N-hydroxycarbamimidoyl)benzamide]
- Selectivity Index [2]: 27.04
- IC50 [2, 6]: 405 nM
- IC50 at 72 h [3]: 11000 nM

Compound: CC1(C)N=C(N)N=C(N)N1c1ccc(Cl)cc1 [cycloguanil]
- IC50 [1]: 4.5 nM

Compound: Nc1ccc(C(=O)NO)cc1 [Compound 3b, 4-Aminobenzenecarbohydroxamic acid]
- % Suppression ± SEM ([4]; 100 mg/kg oral daily Days 0-4): 51.99 ± 10.38%
- % Parasitemia [4, 7]: 6.25 ± 0.95%
- % Suppression ± SEM ([4]; 200 mg/kg oral daily Days 0-4): 78.55 ± 13.35%
- % Parasitemia ([4]; 200 mg/kg oral daily Days 0-4, Day 4 blood): 2.95 ± 1.95%
- % Suppression ± SEM ([4]; 400 mg/kg oral daily Days 0-4): 80.53% and 80.53 ± 3.26%
- % Parasitemia ([4]; 400 mg/kg oral daily Days 0-4, Day 4 blood): 2.6 ± 0.6%
- Selectivity Index [2]: 44.92
- IC50 [2, 6]: < 200 nM
- IC50 [2, 8]: 147 nM
- MST [5, 9]: 24 days
- MST ([5]; 200 mg/kg oral daily Days 0-4, monitored 30 days): 29.5 days
- MST ([5]; 400 mg/kg oral daily Days 0-4, monitored 30 days, (+) = animals survived): 30 (+) days
- IC50 at 72 h [3]: 6600 nM
- Mortality D0 (In vivo acute toxicity; 100 mg/kg bdw oral, 4 mice): 0
- Mortality D1 (In vivo acute toxicity; 100 mg/kg bdw oral, 4 mice): 0
- Mortality D5 (In vivo acute toxicity; 100 mg/kg bdw oral, 4 mice): 1
- Mortality D7 (In vivo acute toxicity; 100 mg/kg bdw oral, 4 mice): 0
- Mortality D14 (In vivo acute toxicity; 100 mg/kg bdw oral, 4 mice): 0
- Liver histology (In vivo acute toxicity; 100 mg/kg, 200 mg/kg and 400 mg/kg, mice): mild to moderate vacuolar degeneration of hepatocytes
- Kidney histology (In vivo acute toxicity; 100 mg/kg, mice): Kidney tubular degeneration
- % Mortality (In vivo acute toxicity; 200 mg/kg bdw oral, 4 mice): 0%
- Mortality D0 (In vivo acute toxicity; 200 mg/kg bdw oral, 4 mice): 0
- Mortality D1 (In vivo acute toxicity; 200 mg/kg bdw oral, 4 mice): 0
- Mortality D5 (In vivo acute toxicity; 200 mg/kg bdw oral, 4 mice): 0
- Mortality D7 (In vivo acute toxicity; 200 mg/kg bdw oral, 4 mice): 0
- Mortality D14 (In vivo acute toxicity; 200 mg/kg bdw oral, 4 mice): 0
- Mortality D0 (In vivo acute toxicity; 400 mg/kg bdw oral, 4 mice): 0
- Mortality D1 (In vivo acute toxicity; 400 mg/kg bdw oral, 4 mice): 1
- Mortality D5 (In vivo acute toxicity; 400 mg/kg bdw oral, 4 mice): 0
- Mortality D7 (In vivo acute toxicity; 400 mg/kg bdw oral, 4 mice): 0
- Mortality D14 (In vivo acute toxicity; 400 mg/kg bdw oral, 4 mice): 0
- Kidney histology (In vivo acute toxicity; 400 mg/kg, mice): Severe congestion and edema
- % Mortality (In vivo acute toxicity; 2,000 mg/kg bdw oral, 4 mice): 0%
- Mortality D0 (In vivo acute toxicity; 2,000 mg/kg bdw oral, 4 mice): 0
- Mortality D1 (In vivo acute toxicity; 2,000 mg/kg bdw oral, 4 mice): 0
- Mortality D5 (In vivo acute toxicity; 2,000 mg/kg bdw oral, 4 mice): 0
- Mortality D7 (In vivo acute toxicity; 2,000 mg/kg bdw oral, 4 mice): 0
- Mortality D14 (In vivo acute toxicity; 2,000 mg/kg bdw oral, 4 mice): 0
- Kidney histology (In vivo acute toxicity; 2000 mg/kg, mice): no lesions
- % Mortality (In vivo acute toxicity; 5,000 mg/kg bdw oral, 1 mouse): 0%
- Mortality D0 (In vivo acute toxicity; 5,000 mg/kg bdw oral, 1 mouse): 0
- Mortality D1 (In vivo acute toxicity; 5,000 mg/kg bdw oral, 1 mouse): 0
- Mortality D5 (In vivo acute toxicity; 5,000 mg/kg bdw oral, 1 mouse): 0
- Mortality D7 (In vivo acute toxicity; 5,000 mg/kg bdw oral, 1 mouse): 0
- Mortality D14 (In vivo acute toxicity; 5,000 mg/kg bdw oral, 1 mouse): 0
- Toxicity at the highest concentration limit (In vivo acute toxicity; 5000 mg/kg, single oral dose, mice): no toxicity
- Body weight change (In vivo acute toxicity; with increase in concentration of compound, acute toxicity study, mice): gained additional weight

Compound: Cl.N=C(N)c1ccc(C(=O)NO)cc1 [Compound 1d, 4-Carbamimidoyl-N-hydroxybenzamide Hydrochloride]
- Selectivity Index [2]: 98.72
- IC50 [2, 6]: < 200 nM
- IC50 [2, 8]: 199 nM
- IC50 at 72 h [3]: 19600 nM

Compound: CCN(CC)CCCC(C)Nc1ccnc2cc(Cl)ccc12 (stereo not shown) [Chloroquine, chloroquine, reference compound]
- % Suppression ± SEM ([4]; 100 mg/kg oral daily Days 0-4): 81.71 ± 1.82%
- % Parasitemia [4, 7]: 2.4 ± 0.08%
- % Suppression ± SEM ([4]; 100 mg/kg oral daily Days 0-4, listed as standard drug): 81.71%
- Selectivity Index [2]: 33069.00
- IC50 [2, 6]: 2 nM
- MST [5, 9]: 30 (+) days
- IC50 at 72 h [3]: 66100 nM

Compound: COc1cc([C@@H]2c3cc4c(cc3[C@H](O)[C@H]3COC(=O)[C@H]23)OCO4)cc(OC)c1OC [Podophyllotoxin, reference compound]
- IC50 at 72 h [3]: 2 nM

Compound: N=C(NO)c1ccc(NC(=S)NOCc2ccccc2)cc1 [Compound 2b, 4-(3-(Benzyloxy)thioureido)-N-hydroxybenzimidamide]
- Selectivity Index [2]: 7.59
- IC50 [2, 6]: 2400 nM
- IC50 at 72 h [3]: 18200 nM
